From PubChem BioAssay
MEKK2 WT-MEK5 – raises or lowers MEK5 binding to wildtype human MEKK2 PB1 domain; Q9Y2U5; 1.1% of 290,000 active; binding response (% of control), % at 10 µM; AID 1531; bead flow cytometry, Alexa488-MEK5 binding to MEKK2 WT; actives lie on both sides; in the data active = binding response below about 67% or above about 130%; inconclusive = no clear call, values can overlap the other calls; inactive = in between
MEKK2mut PB1 HTS – signal of MEK5 binding to mutant human MEKK2 PB1 domain; 0.35% of 290,000 active; bead flow cytometry, Alexa488-MEK5 binding to MEKK2 mutant; percent response, % at 10 µM; in the data active = percent response above about 24%, passing the limit was not always enough
DSG3 Ab inh – human desmoglein-3 autoantibody binding inhibition; P32926; DSG3-coupled beads, scFv-anti-DSG3-GFP binding, flow cytometry; hits give low values; binding (percent of control), % at 10 µM; 0.48% of 310,000 active; AID 588358;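 active = binding more than 3 SD below its plate's average and above zero; inconclusive = below that plate limit but binding exactly zero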;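 note: hits lower antibody fragment binding to DSG3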
UBC13 inh – blocks human UBC13 polyubiquitin chain formation; P61088; TR-FRET; inhibition, % at 20 µM; 0.47% of 330,000 active; in the data active = inhibition above about 45%, passing the limit was not always enough; inconclusive = no clear call, values can overlap the other calls
Apaf1 inhib – blocks human Apaf-1 apoptosome activity. O14727. reconstituted apoptosome caspase-3 activity, DEVD-Rh110 fluorescence. inhibition, % at 20 µM. 0.71% of 330,000 active; active = inhibition of at least 40% at 20 µM
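Material: reconstituted apoptosome with Apaf-1, cytochrome c, caspase-9, procaspase-3, dATP / Buffer or medium: pH 7.5 Hepes buffer with CHAPS, BSA, DTT / Also added: cytochrome c with DEVD-Rh110 / Schedule: compound with Apaf-1, dATP, procaspase-3 30 min, then 50 min reaction, room temperature / Technique: rhodamine 110 fluorescence at Ex 480/Em 540 nm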
MEKK3 PB1 HTS – raises or lowers MEK5 binding to the human MEKK3 PB1 domain; Q99759; bead-based flow cytometry, Alexa488-MEK5 binding to MEKK3; actives lie on both sides; 0 = blocked by unlabeled MEK5, 100 = vehicle; binding response (% of control), % at 10 µM; 1.4% of 290,000 active; AID 1529;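 active = binding response more than 3 SD above or below the average of its plate-row segment, actives on both sides; inconclusive = wells at one plate position flagged as instrument error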;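 note: Alexa488 bead fluorescence after subtracting the streptavidin-only scavenger bead signal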
A number is an active result; . = inactive; ? = inconclusive; / = no result shown; ! = not confirmed by another sample; [ ] = remark or other dose. Most compounds without a hit are left out; they make up all but 3.2% or so of the library.

SMILES | MEKK2 WT-MEK5 | MEKK2mut PB1 HTS | DSG3 Ab inh | UBC13 inh | Apaf1 inhib | MEKK3 PB1 HTS
COc1cc(OC)c2c(-c3ccccc3)cc(=O)oc2c1C(CC(=O)N1CCCC1)c1ccc2c(c1)OCO2 (stereo not drawn) | . | . | . | . | . | .
Cc1c(C2=CCN(S(=O)(=O)c3ccc(Br)cc3)CC2)c2ccccc2n1C | . | . | . | . | . | .
Cc1ccc(NC(=O)c2cnc(SCC(=O)c3ccccc3)n(C)c2=O)cc1 | / | / | . | ? | . | /
C[C@@H]1CCCCO[C@@H](CN(C)S(=O)(=O)c2cn(C)cn2)[C@@H](C)CN([C@H](C)CO)C(=O)c2cc(N(C)C)ccc2O1 | / | / | . | / | / | /
COc1ccc([N+](=O)[O-])cc1N(CC(=O)NC1CCCCC1)S(C)(=O)=O | . | . | . | . | . | .
COc1ccc(NC(=O)c2ccc(-c3ccc(OC)cc3)s2)cc1 | . | . | 55.0 | . | . | .
Cc1onc(-c2ccccc2)c1-c1ccnc(N)n1 | . | . | . | . | . | .
O=C(CCc1ccccc1Cl)NC1CCCN(c2ccc(C(F)(F)F)cn2)C1 (stereo not drawn) | . | . | 82 | . | . | .
CCN(CC)c1cc(Cl)c2nonc2c1N | . | . | . | . | . | .
COc1ccc(OC)c(CCNC(=O)CCc2cn(C)c3ccccc23)c1 | . | . | . | . | . | .
Cc1csc(CNC(=O)C2CCC(=O)N(CCc3cccc(F)c3)C2)n1 (stereo not drawn) | . | . | . | . | . | .
O=C(Nc1c2c(nn1-c1cccc(Cl)c1)CS(=O)(=O)C2)c1ccco1 | 42[inhibitor] | . | / | . | . | 36[inhibitor]
COCCN(C(=O)C1CC(=O)N(Cc2ccccc2)C1)c1nc(-c2ccc([N+](=O)[O-])cc2)cs1 (stereo not drawn) | / | / | . | . | . | /
CCCCN1C(=O)C(CC(=O)NCc2ccco2)CC(C(=O)N(C)C)=C1C (stereo not drawn) | / | / | . | / | / | /
COc1cc(OC)c(C(=O)OCC(=O)N2CCOCC2)cc1OC | . | . | / | . | . | .
COC(=O)c1cc(NC(=O)COC(=O)CCc2nc3ccccc3c(=O)[nH]2)cc(C(=O)OC)c1 | / | / | 65 | . | . | /
CCc1nnc(NC(=O)c2sc3nc4c(cc3c2N)CCCCC4)s1 | . | . | . | . | . | 139.0
CC1(C(=O)N2CCC(CO)(Cc3cccc(C(F)(F)F)c3)CC2)CC1 | . | . | 98 | . | . | .
COc1ccc(C(CCNC(C)c2ccccc2)C(C)C)cc1 (stereo not drawn) | . | . | . | . | . | .
N#C/C(=C/c1ccc(-c2cc([N+](=O)[O-])ccc2Cl)o1)C(N)=O | . | . | 75.4 | . | . | .
Cc1ccc(C(C(=O)NC2CCCC2)N(Cc2ccccc2)C(=O)c2csnn2)o1 (stereo not drawn) | . | . | . | . | . | .
Nc1cc2c(cc1Cl)-c1ccccc1C2=NO | / | / | . | / | / | /
COc1ccc(CCN(C)CC(=O)Nc2cc(C)nc3ccccc23)cc1OC | . | . | . | . | . | .
c1ccc(CN(CC2=NCCN2)c2ccccc2)cc1 | . | . | 14! | . | . | .
Cc1ccc(-n2nc3c(c2NC(=O)c2ccc4c(c2)OCO4)CS(=O)(=O)C3)cc1 | 0.0[inhibitor] | . | / | . | . | 2.0[inhibitor]
SMILES | MEKK2 WT-MEK5 | MEKK2mut PB1 HTS | DSG3 Ab inh | UBC13 inh | Apaf1 inhib | MEKK3 PB1 HTS
Cc1ccc(C(=O)OCC(=O)Nc2cccc(S(=O)(=O)NC3=NCCCCC3)c2)c(C)c1 | . | . | 74.2 | . | . | .
O=C(COc1coc(CN2CCc3ccccc3C2)cc1=O)Nc1cccc([N+](=O)[O-])c1 | / | / | . | . | . | /
CC(C)CN1CCN(Cc2nc(C(C)C)cs2)CC1CCO (stereo not drawn) | . | . | -8.8 | . | . | .
COc1ccc(C[C@H]2CN3C(=NC[C@@H]3Cc3ccccc3)N2C[C@H](C)NC(=O)CCC2CCCCC2)cc1 | . | . | / | . | 51.6 | .
O=[N+]([O-])/C=C/c1cn(Cc2ccc(Cl)cc2)c2ccccc12 | 2.0 | . | . | . | . | .
Clc1ccc(C2=NCCN2)cc1 | . | . | . | . | . | .
Cc1ccc(NC(=O)COC(=O)C(NS(=O)(=O)c2ccc(Cl)cc2)C(C)O)c(Br)c1 (stereo not drawn) | . | . | 53.4 | . | . | .
CNC(=S)N/N=C/c1ccc(-c2cc([N+](=O)[O-])ccc2Cl)o1 | . | . | -11.7 | . | . | .
COc1ccc(NC(=O)CN2C(=O)/C(=C3\SC(=S)N(CCC(=O)O)C3=O)c3ccccc32)cc1 | . | . | 81.9 | . | . | .
CC(OC(=O)c1cc2sccc2n1C)C(=O)NCc1ccc2c(c1)OCO2 (stereo not drawn) | . | . | 69 | . | . | .
O=C(Nc1ccc2c(c1)C(=O)N(c1ccccc1)C2=O)c1cccs1 | . | . | 87 | . | . | .
COc1ccccc1C(=O)N/N=C(\C)c1ccc(NC(=O)C2CC2)cc1 | . | . | 2.4 | . | . | .
COc1cc(OC)cc(C(=O)OCc2cc3ccccc3[nH]c2=O)c1 | / | / | 80 | . | . | /
CCN(CC)c1ccc(NC(=O)CCCOc2cccc(C)c2)cc1 | . | . | . | . | . | .
Cc1cccc(C)c1OCCN1CCCC1 | . | . | . | . | . | .
Cc1c(C)n(C)c2ccc(C(=O)NCCCN3CCCCC3)cc12 | 154 | 25 | . | . | . | .
O=C(COc1cc2oc(=O)c3c(c2cc1Cl)CCC3)Nc1cccnc1 | . | . | 77.4 | . | . | .
O=C(O)Cc1ccc(O)c(F)c1 | . | . | 67.8 | . | . | .
O=S(=O)(c1cccc(NC(=S)N2CCN(c3cccc(Cl)c3)CC2)c1)C(F)F | . | . | . | . | . | 134.0
CCOc1cc(CNCC(C)C)cc(Cl)c1OCc1ccccc1 | . | . | . | . | . | .
O=C(c1cccc(Br)c1)N1CCN(S(=O)(=O)N2CCCCC2)CC1 | . | . | . | . | . | .
COc1ccc(Nc2nc3c(C)cccn3c(=O)c2C=NCc2ccccc2)cc1 | . | . | 70 | . | . | .
O=C1NC(Cc2ccccc2)c2nc3ccccc3c(=O)n2-c2cc(Cl)ccc21 (stereo not drawn) | / | / | / | . | . | /
O=C(Nc1cc2cccc([N+](=O)[O-])c2oc1=O)c1cccs1 | -8.0 | . | . | . | . | .
O=P1(O)CC2=C(CC=CC2)C1 | / | / | . | / | / | /
COc1ccc(N2CC(C(=O)Nc3nnc(SCC(=O)Nc4ccc(NC(C)=O)cc4)s3)CC2=O)cc1 (stereo not drawn) | / | / | 85.0 | / | / | /
O=C(COC(=O)Cc1n[nH]c(=O)c2ccccc12)Nc1c(Br)cc([N+](=O)[O-])cc1Br | / | / | . | / | / | /
